The source of these data is PMC3063522 (Journal of agricultural and food chemistry, 2011).

One data set relates to Phomopsis obscurans. Put plainly: Antifungal broth dilution microbioassay, Phomopsis obscurans. In kind it is cell-based. The essentials: (§1)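 Broth microdilution adapted from the NCCLS M27-A yeast method for conidia-forming filamentous plant-pathogenic fungi. The commercial fungicide captan served as the internal standard in every assay. Means were compared by SAS analysis of variance with Fisher's protected LSD. For P. viticola and P. obscurans, activity was read at 120 and 144 h of incubation.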
In general terms: Dilution methods test growth across graded concentrations, often in twofold steps.

Data set [1] can be described thus: Cytotoxicity towards HL-60 cells in the antioxidant assay. The format is cell-based. The conditions noted are these: human, HL-60 promyelocytic leukemia cells.
Data set [2] is described as follows: Cytotoxicity. In kind it is cell-based. Particulars: human, SK-OV-3 ovary carcinoma cells. The essentials: (§2)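 Anti-proliferative assay run alongside four human tumour lines (SK-MEL, KB, BT-549, SK-OV-3) and two noncancerous kidney lines (Vero, LLC-PK11). Doxorubicin served as the positive control.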
Data set [3] in a line: Cytotoxicity. In kind it is cell-based. The conditions noted are these: African green monkey, Vero kidney fibroblasts. The essentials:
as §2

The nature of data set [4]: Cytotoxicity. In kind it is cell-based. The conditions noted are these: human, BT-549 breast ductal carcinoma cells. The essentials:
as §2

The nature of data set [5]: Cytotoxicity. In kind it is cell-based. Particulars: human, KB oral epidermal carcinoma cells. The essentials: as §2
A short description of data set [6]: Cytotoxicity to RAW 264.7 cells in the iNOS assay. In kind it is cell-based, mouse. Particulars: mouse, RAW 264.7 macrophages.
Data set [7] is described as follows: Cytotoxicity. In kind it is cell-based. Particulars: human, SK-MEL malignant melanoma cells. A digest of the protocol: as §2
Data set [8] can be described thus: Cytotoxicity. The format is cell-based. The conditions noted are these: pig, LLC-PK11 kidney epithelial cells. The essentials:
as §2

For data set [9], the system named is adult A. aegypti female mosquitoes. The data set can be described thus: Adult mosquito topical toxicity assay. The format is in vivo. The conditions noted are these: topical, 3.12 μg per insect; acetone/DMSO control gave 5.8±1.8%.
Another data set concerns Phomopsis viticola. The data set can be described thus: Antifungal broth dilution microbioassay, Phomopsis viticola. The format is cell-based. A digest of the protocol: as §1
A further data set deals with mosquito larvae. The data set can be described thus: Mosquito larvae toxicity bioassay. In kind it is in vivo. Particulars: Figure 4. The essentials:
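Larval toxicity bioassay, run in triplicate. Controls were untreated, DMSO-acetone carrier, and permethrin as the positive control.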

In the next data set the test system is RAW 264.7 cells. The data set can be described thus: Cytotoxicity to RAW 264.7 cells in the iNOS assay. Particulars: RAW 264.7 cells, same assay. The format is cell-based, mouse.
In a further data set the test system is Botrytis cinerea. The data set can be described thus: Antifungal broth dilution microbioassay, Botrytis cinerea. The format is cell-based. A digest of the protocol: as §1
The conditions of data set [10]: homologous standards for the HPLC regression; cited from earlier work.
Setting [11] is: 120 and 144 h (from 120 to 144 h).

In brackets after ≈: the same amount, converted by molar mass. Entries after “also recorded” stand apart in the source; their conditions may differ. A value given as a limit tells only on which side of the number the result lay.

One may read the IC50 as the concentration that inhibits the measured activity by half. A higher IC50 goes with weaker potency in that assay.

As for `CC(C)(O)C(O)Cc1cc(/C=C/c2cc(O)cc(O)c2)ccc1O` (stereo not drawn) [Compound 7, arahypin-2], the “Antifungal activity against P. obscurans” value in the data set with Phomopsis obscurans (setting [11]) is “highest levels of inhibition”; in the data set on Phomopsis obscurans (120 h), “very high”; in the data set with Phomopsis obscurans (144 h of incubation) it was “extremely low”. Moreover, the IC50 (in [1]; in the data set “Cytotoxicity [2]”; in “Cytotoxicity [3]”; in the data set “Cytotoxicity [4]”; in the data set “Cytotoxicity [5]”; in data set [6]) was more than 25 µg/mL in each case. For the same molecule, the IC50 in the data set “Cytotoxicity [7]” and in “Cytotoxicity [8]” was more than 25 µg/mL in each case. Besides, in data set [9], the “Adult mosquito mortality rate ± SD” value is reported as “marginally active”.

`Oc1ccc(/C=C/c2cc(O)cc(O)c2)cc1` [Compound 24, resveratrol, reference compound]: the IC50 is 8 µg/mL (≈ 35 µM) in [1]; more than 25 µg/mL in the data set “Cytotoxicity [2]”; more than 25 µg/mL in “Cytotoxicity [3]”; more than 25 µg/mL in “Cytotoxicity [4]”; more than 25 µg/mL in the data set “Cytotoxicity [5]”; more than 25 µg/mL in [6]. Besides, the concentration for half-maximal inhibition (IC50) in the data set “Cytotoxicity [7]” and in “Cytotoxicity [8]” was more than 25 µg/mL in each case. Moreover, the “Antifungal activity against P. viticola” value in the data set with Phomopsis viticola (at the highest concentrations, Figure 2D) was “essentially inactive”. Further, the “Toxicity to mosquito larvae” value in the data set on mosquito larvae is given as “significantly lower toxicity”. In addition, in the data set on RAW 264.7 cells, the “Inhibition of iNOS activity (NO production) in RAW 264.7 cells IC50 Cytotoxicity” value is “no cytotoxicity”. Besides, the results for the “Growth inhibition of B. cinerea” value in the data set with Botrytis cinerea (48 h) and with Botrytis cinerea (72 h) were “minimal activity” and “no activity”, respectively.

Consider `CC(C)=CCc1c(O)cc(/C=C/c2ccccc2)cc1O` [Compound 5, chiricanine A], for which the “Antifungal activity against P. obscurans” value in the data set on Phomopsis obscurans (setting [11]) is reported as “highest levels of inhibition”; in the data set with Phomopsis obscurans (144 h of incubation), “more fungicidal; also recorded: very high”. Besides, the IC50 in [1] is 19 µg/mL (≈ 67.8 µM); in “Cytotoxicity [2]”, more than 25 µg/mL; in the data set “Cytotoxicity [3]”, more than 25 µg/mL; in “Cytotoxicity [4]”, more than 25 µg/mL; in “Cytotoxicity [5]”, more than 25 µg/mL; in [6] it was 13 µg/mL (≈ 46.4 µM). The concentration for half-maximal inhibition (IC50) stood at 20 µg/mL (≈ 71.3 µM) in “Cytotoxicity [7]” and 19.5 µg/mL (≈ 69.6 µM) in “Cytotoxicity [8]”. Further, the “Antifungal activity against P. viticola” value in the data set on Phomopsis viticola (144 h of incubation) is listed as “more fungicidal”. Besides, the “Toxicity to mosquito larvae” value in the data set with mosquito larvae is on record as “significantly lower toxicity”. In addition, the “Adult mosquito mortality rate ± SD” value in data set [9] amounted to 6.7±5.8%.

Consider `CC(C)/C=C/c1c(O)cc(/C=C/c2ccc(O)c(O)c2)cc1O` [Compound 1, arachidin-1], for which the “Antifungal activity against P. obscurans” value with Phomopsis obscurans (setting [11]) is listed as “did not exhibit any activity”. Moreover, the IC50 came to 5.2 µg/mL (≈ 16.6 µM) in data set [1]; 14.5 µg/mL (≈ 46.4 µM) in the data set “Cytotoxicity [2]”; 12 µg/mL (≈ 38.4 µM) in “Cytotoxicity [3]”; 4.8 µg/mL (≈ 15.4 µM) in “Cytotoxicity [4]”; 4.8 µg/mL (≈ 15.4 µM) in “Cytotoxicity [5]”; 8.3 µg/mL (≈ 26.6 µM) in [6]. The figures for the 50% inhibitory concentration (IC50) in “Cytotoxicity [7]” and in the data set “Cytotoxicity [8]” were 15 µg/mL (≈ 48 µM) and 2.8 µg/mL (≈ 8.96 µM), respectively. Also, the “Adult mosquito mortality rate ± SD” value in data set [9] is “marginally active”.

Turning to `CC1(C)C=Cc2c(O)cc(/C=C/c3ccc(O)cc3)cc2O1` [Compound 10, arahypin-5], in the data set on Phomopsis obscurans (144 h of incubation), the “Antifungal activity against P. obscurans” value was “more fungicidal”. In addition, the IC50 in data set [1] is 4.5 µg/mL (≈ 15.3 µM); in “Cytotoxicity [2]”, more than 25 µg/mL; in the data set “Cytotoxicity [3]” it was more than 25 µg/mL; in “Cytotoxicity [4]” it was more than 25 µg/mL; in the data set “Cytotoxicity [5]”, more than 25 µg/mL; in data set [6] it was 16 µg/mL (≈ 54.4 µM). Moreover, the IC50 was found to be 17.5 µg/mL (≈ 59.5 µM) in “Cytotoxicity [7]” and 19.5 µg/mL (≈ 66.2 µM) in “Cytotoxicity [8]”. In the data set with Phomopsis viticola (144 h of incubation), the “Antifungal activity against P. viticola” value is recorded as “more fungicidal”. The “Adult mosquito mortality rate ± SD” value in data set [9] amounted to 5.8±1.8%.

Consider `COc1cc(/C=C/c2ccc(O)cc2)cc(OC)c1` [Compound 21, pterostilbene], for which the IC50 in data set [1] is 21 µg/mL (≈ 81.9 µM); in the data set “Cytotoxicity [2]”, more than 25 µg/mL; in the data set “Cytotoxicity [3]” it was more than 25 µg/mL; in “Cytotoxicity [4]”, more than 25 µg/mL; in “Cytotoxicity [5]” it was more than 25 µg/mL; in [6], more than 25 µg/mL. The IC50 in the data set “Cytotoxicity [7]” and in the data set “Cytotoxicity [8]” was more than 25 µg/mL each time. In addition, in the data set with mosquito larvae, the “Toxicity to mosquito larvae” value was “highest activity; also recorded: somewhat greater activity”. In addition, in the data set on RAW 264.7 cells, the “Inhibition of iNOS activity (NO production) in RAW 264.7 cells IC50 Cytotoxicity” value was “no cytotoxicity”.

On to `CCCc1ccccc1` [propylbenzene], for which the “log P (known constants of standards)” value in data set [10] was 3.69.

Consider `CC(C)=CCc1c(O)cc(/C=C/c2ccc(O)cc2)cc1O` [Compound 2, arachidin-2], for which the “Antifungal activity against P. obscurans” value with Phomopsis obscurans (setting [11]) is “did not exhibit any activity”. Further, the IC50 was 16 µg/mL (≈ 54 µM) in [1]; more than 25 µg/mL in the data set “Cytotoxicity [2]”; 13.5 µg/mL (≈ 45.6 µM) in the data set “Cytotoxicity [3]”; 7.5 µg/mL (≈ 25.3 µM) in the data set “Cytotoxicity [4]”; 22.5 µg/mL (≈ 75.9 µM) in the data set “Cytotoxicity [5]”; more than 25 µg/mL in data set [6]. Besides, the results for the IC50 in “Cytotoxicity [7]” and in the data set “Cytotoxicity [8]” were 20 µg/mL (≈ 67.5 µM) and 13.5 µg/mL (≈ 45.6 µM), respectively. For the same molecule, the “Inhibition of iNOS activity (NO production) in RAW 264.7 cells IC50 Cytotoxicity” value with RAW 264.7 cells was “no cytotoxicity”.

As for `CC(C)/C=C/c1c(O)cc(/C=C/c2ccc(O)cc2)cc1O` [Compound 3, arachidin-3], the “Antifungal activity against P. obscurans” value in the data set on Phomopsis obscurans (setting [11]) is “did not exhibit any activity”. The IC50 (in data set [1]; in “Cytotoxicity [2]”; in the data set “Cytotoxicity [3]”; in the data set “Cytotoxicity [4]”; in “Cytotoxicity [5]”; in [6]) was more than 25 µg/mL each time. Also, the IC50 in the data set “Cytotoxicity [7]” and in the data set “Cytotoxicity [8]” was more than 25 µg/mL each time. Moreover, the “Inhibition of iNOS activity (NO production) in RAW 264.7 cells IC50 Cytotoxicity” value in the data set on RAW 264.7 cells is given as “no cytotoxicity”.
